The values that follow come from ChEMBL document CHEMBL2417530, “Coumarin derivatives protect against ischemic brain injury in rats” (Eur J Med Chem, 2013).

Data set [1] deals with Rattus norvegicus. Put plainly: In vivo neuroprotective activity in Sprague-Dawley rat transient middle cerebral artery occlusion model assessed as suppression of neuronal loss in cerebral cortex at 1.5 to 6 mg/kg, iv measured 24 hrs post reperfusion by TUNEL assay. In kind it is functional, organism-based. The method, boiled down:
(§1)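 Transient MCAO in rats (60 min occlusion), with iv treatment at 1.5, 3.0 or 6.0 mg/kg at reperfusion. At 24 h brains were perfusion-fixed in 4% paraformaldehyde and paraffin-embedded. Hippocampal or cortical sections were proteinase K-treated (20 µg/mL, 15 min, RT), given TdT reaction (37 °C, 1 h) and anti-digoxigenin-AP detection, and TUNEL-positive cells were examined at 200×.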

For data set [2], the system named is Rattus norvegicus. Kind of data set: In vivo neuroprotective activity in Sprague-Dawley rat transient middle cerebral artery occlusion model assessed as suppression of neuronal loss in hippocampus at 1.5 to 6 mg/kg, iv measured 24 hrs post reperfusion by TUNEL assay. In kind it is functional, organism-based. The essentials:
as §1

Data set [3] concerns Rattus norvegicus. Put plainly: In vivo neuroprotective activity in iv dosed Sprague-Dawley rat transient middle cerebral artery occlusion model assessed as suppression of neuronal loss in cerebral cortex measured 24 hrs post reperfusion by nissl staining assay. Format: functional, organism-based. The method, boiled down:
(§2)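 After 60 min transient MCAO with iv treatment at reperfusion, rats were perfused at 24 h with PBS, then 4% buffered paraformaldehyde. Brains were paraffin-embedded and coronal sections stained with 0.5% cresyl fast violet (Nissl). Cortex and hippocampus were examined at 200×.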

Data set [4] concerns Rattus norvegicus. Put plainly: In vivo neuroprotective activity in iv dosed Sprague-Dawley rat transient middle cerebral artery occlusion model assessed as suppression of neuronal loss in hippocampus measured 24 hrs post reperfusion by nissl staining assay. In kind it is functional, organism-based. The method, boiled down: as §2
Data set [5] relates to Rattus norvegicus. Kind of data set: In vivo neuroprotective activity in Sprague-Dawley rat transient middle cerebral artery occlusion model assessed as reduction of brain-water content at 1.5 to 6 mg/kg, iv measured 24 hrs post reperfusion. Format: functional, organism-based. The method, boiled down: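 Male SD rats (7 weeks, 260-280 g) had 60 min transient right MCA occlusion with a nylon filament, then reperfusion. Saline or drug (1.5, 3.0, 6.0 mg/kg) was injected iv at reperfusion. Animals without neurological deficit were replaced. At 24 h brains were oven-dried at 110 °C for 24 h, and water content was taken as (wet−dry)/wet; n = 12.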

Data set [6] deals with Rattus norvegicus. Kind of data set: In vivo neuroprotective activity in Sprague-Dawley rat transient middle cerebral artery occlusion model assessed as reduction of infarct size at 6 mg/kg, iv measured 24 hrs post reperfusion by TTC staining assay relative to vehicle-treated control. Format: functional. Also on record: scale not given: the % may be the effect or the level left. The method, boiled down:
(§3)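 Male Sprague-Dawley rats, 7 weeks, 260–280 g, under 10% chloral hydrate ip. Right MCA occluded 60 min by tip-burned 4-0 nylon thread via common carotid, then reperfused. Saline or drug given iv at reperfusion, ethanol as cosolvent. Killed 24 h later; six 2 mm slices in 1% TTC in PBS, 37 °C, 30 min. Infarct area traced as % of total area; n = 12.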

Data set [7] deals with Rattus norvegicus. Kind of data set: In vivo neuroprotective activity in Sprague-Dawley rat transient middle cerebral artery occlusion model assessed as reduction of infarct size at 3 mg/kg, iv measured 24 hrs post reperfusion by TTC staining assay relative to vehicle-treated control. In kind it is functional. Details: scale not given: the % may be the effect or the level left. The method, boiled down: as §3

The test system of data set [8] is Rattus norvegicus. Kind of data set: In vivo neuroprotective activity in iv dosed Sprague-Dawley rat transient middle cerebral artery occlusion model assessed as reduction of infarct size measured 24 hrs post reperfusion by TTC staining assay. Format: functional, organism-based. The method, boiled down:
as §3

The next data set relates to PC-12. Put plainly: Neuroprotective activity in rat PC12 cells assessed as attenuation of oxygen-glucose deprivation-induced cellular damage at 10 uM by MTT assay relative to control. In kind it is functional. The method, boiled down:
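PC12 cells were seeded at 5×10^3/well for 24 h. OGD insult was low-glucose medium plus 5 mM sodium dithionite for 24 h, given together with 10 µM compound. MTT (5 mg/mL) was added for 4 h and absorbance read at 570 nm. Viability was expressed as % of full-medium control; n = 3.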
(In general: Tetrazolium assays rely on reduction of a dye to a coloured formazan, in cell work by metabolically active cells.)

For another data set, the system named is Cortex. Kind of data set: Drug uptake in Sprague-Dawley rat cortex at 2 x 10^-5 mol/kg, iv measured at 60 mins by LC-MS analysis. Format: ADME, organism-based. The following applies: in vivo, 1 h. The essentials:
(§4)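 Male Sprague-Dawley rats (260-280 g, n = 4) given a single iv dose of 6 mg/kg. Blood was taken from the jugular vein into heparin tubes under ether, and plasma was spun out and stored at -70 °C. After saline perfusion, cortex was homogenized in 2 volumes of water. Samples were precipitated with acetonitrile with internal standard added and quantified by LC-MS against a weighted linear calibration.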

The nature of data set [9]: Clearance in Sprague-Dawley rat plasma at 2 x 10^-5 mol/kg, iv by LC-MS analysis. Format: ADME, organism-based. The following applies: 2e-05 mol/kg. The essentials:
as §4

Data set [10] in a line: Volume of distribution in Sprague-Dawley rat plasma at 2 x 10^-5 mol/kg, iv by LC-MS analysis. Format: ADME, organism-based. The conditions noted are these: 2e-05 mol/kg. The method, boiled down: as §4
Data set [11] is described as follows: AUC in Sprague-Dawley rat cortex at 2 x 10^-5 mol/kg, iv by LC-MS analysis. Format: ADME, organism-based. The conditions noted are these: 2e-05 mol/kg. The essentials:
as §4

The nature of data set [12]: AUC in Sprague-Dawley rat plasma at 2 x 10^-5 mol/kg, iv by LC-MS analysis. Format: ADME, organism-based. The conditions noted are these: 2e-05 mol/kg. The method, boiled down: as §4
A short description of data set [13]: Terminal half life in Sprague-Dawley rat cortex at 2 x 10^-5 mol/kg, iv by LC-MS analysis. The conditions noted are these: 2e-05 mol/kg, read-out: beta t1/2. In kind it is ADME, organism-based. The essentials: as §4
A short description of data set [14]: Terminal half life in Sprague-Dawley rat plasma at 2 x 10^-5 mol/kg, iv by LC-MS analysis. In kind it is ADME, organism-based. The following applies: 2e-05 mol/kg, read-out: beta t1/2. The method, boiled down:
as §4

The nature of data set [15]: Tmax in Sprague-Dawley rat plasma at 2 x 10^-5 mol/kg, iv by LC-MS analysis. Format: ADME, organism-based. The following applies: 2e-05 mol/kg. The method, boiled down:
as §4

Data set [16] can be described thus: Tmax in Sprague-Dawley rat cortex at 2 x 10^-5 mol/kg, iv by LC-MS analysis. In kind it is ADME, organism-based. The following applies: 2e-05 mol/kg. The method, boiled down:
as §4

Data set [17] in a line: Cmax in Sprague-Dawley rat cortex at 2 x 10^-5 mol/kg, iv measured at 2 mins by LC-MS analysis. The conditions noted are these: 2e-05 mol/kg. In kind it is ADME, organism-based. The method, boiled down:
as §4

Data set [18] in a line: Cmax in Sprague-Dawley rat plasma at 2 x 10^-5 mol/kg, iv measured at 2 mins by LC-MS analysis. The following applies: 2e-05 mol/kg. In kind it is ADME, organism-based. The essentials:
as §4

The subject of data set [19] is Rattus norvegicus. Kind of data set: Anti-ischemia activity in Sprague-Dawley rat transient middle cerebral artery occlusion model assessed as inhibition of cleaved caspase-3 protein expression in cerebral cortex at 1.5 to 6 mg/kg, iv measured 24 hrs post reperfusion by Western blot analysis relative to vehicle-treated control. In kind it is functional, organism-based. The method, boiled down:
(§5)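 Rats underwent 60 min intraluminal right MCA occlusion under chloral hydrate, then reperfusion, with iv saline or drug (1.5, 3.0, 6.0 mg/kg) at reperfusion. At 24 h they were saline-perfused and cortex and hippocampus lysed in RIPA buffer. Protein was BCA-normalized, run on SDS-PAGE and blotted for Bcl-2, Bax, cleaved caspase-3 and β-actin with ECL detection; n = 4.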

Data set [20] has as its system Rattus norvegicus. Put plainly: Anti-ischemia activity in Sprague-Dawley rat transient middle cerebral artery occlusion model assessed as inhibition of cleaved caspase-3 protein expression in hippocampus at 1.5 to 6 mg/kg, iv measured 24 hrs post reperfusion by Western blot analysis relative to vehicle-treated control. In kind it is functional, organism-based. The method, boiled down: as §5

For data set [21], the system named is Rattus norvegicus. Put plainly: Anti-ischemia activity in Sprague-Dawley rat transient middle cerebral artery occlusion model assessed as inhibition of Bax protein expression in cerebral cortex at 1.5 to 6 mg/kg, iv measured 24 hrs post reperfusion by Western blot analysis relative to vehicle-treated control. Format: functional, organism-based. The essentials: as §5
Background: Immunoblotting shows a protein as a band on a membrane.

For data set [22], the system named is Rattus norvegicus. Put plainly: Anti-ischemia activity in Sprague-Dawley rat transient middle cerebral artery occlusion model assessed as upregulation of Bcl-2 protein expression in hippocampus at 1.5 to 6 mg/kg, iv measured 24 hrs post reperfusion by Western blot analysis relative to vehicle-treated control. Format: functional, organism-based. The essentials:
as §5

The source made the active and inactive calls. The calls are words filed in the database; no cut-off is given here.

For the compound `COc1cc(O)cc2oc(=O)c(N3CCN(C)CC3)c(C)c12`, the outcome with Rattus norvegicus [1], in the data set on Rattus norvegicus [2], with Rattus norvegicus [5] and in the data set with Rattus norvegicus [22] was Active. Moreover, the Activity result in the data set with Rattus norvegicus [3] is “Dose-dependent effect”; with Rattus norvegicus [4], “Dose-dependent effect”; with Rattus norvegicus [6] it was 18.89%; in the data set with Rattus norvegicus [7], 20.36%; in the data set on Rattus norvegicus [8] it was “Dose-dependent effect”; in the data set with PC-12, 66%. In addition, the Drug uptake result with Cortex was “Not Active”. In data set [9], this compound yielded a clearance of 9 mL/min. The compound further showed a Vd in data set [10] of 0.084 L. The AUC is 42.4 ng·h/mL in data set [11] and 2870 ng·h/mL in data set [12]. The half-life worked out at 15.5 min in data set [13] and 6.51 min in [14]. Moreover, the Tmax in data set [15] and in [16] was 2 min each time. The figures for the Cmax in [17] and in data set [18] were 122 ng/mL and 13300 ng/mL, respectively. In addition, the inhibition result in the data set with Rattus norvegicus [19], in the data set with Rattus norvegicus [20] and in the data set on Rattus norvegicus [21] was “Active” in each case.

What is called clearance is a measure of how efficiently the substance is removed, as volume per time. As usually defined, the Vd is a proportionality between amount in the body and measured concentration, not a real space. In general, AUC refers to concentration integrated over time. Broadly, the Tmax is the time at which the peak concentration occurs. What is called Cmax is the maximum level reached in the sampled fluid or tissue.
